In assay [1] the target is T1, P2Y purinoceptor 6 (Homo sapiens, UniProt Q15077). The assay can be described thus: Agonist activity at human P2Y6R expressed in 1321N1 cells assessed as calcium mobilization at 3 uM measured by microplate reader method relative to control. Type of assay: functional, cell-based. Put shortly:
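Human P2Y6R stably expressed in 1321N1 astrocytoma cells; fluorescence-based (FLIPR) Ca2+ mobilization read-out; agonist tested at a single 3 µM concentration and expressed as % activation.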
For orientation: A change in cytosolic calcium serves as a functional read-out for many receptors and channels.

Assay [2] addresses T1, P2Y purinoceptor 6. The assay can be described thus: Agonist activity at human P2Y6R expressed in 1321N1 cells assessed as calcium mobilization measured by microplate reader method. Type of assay: functional, cell-based.
Assay [3] concerns the target T2, P2Y purinoceptor 14 (Homo sapiens, UniProt Q15391).
T2 sequence (Q15391 whole entry): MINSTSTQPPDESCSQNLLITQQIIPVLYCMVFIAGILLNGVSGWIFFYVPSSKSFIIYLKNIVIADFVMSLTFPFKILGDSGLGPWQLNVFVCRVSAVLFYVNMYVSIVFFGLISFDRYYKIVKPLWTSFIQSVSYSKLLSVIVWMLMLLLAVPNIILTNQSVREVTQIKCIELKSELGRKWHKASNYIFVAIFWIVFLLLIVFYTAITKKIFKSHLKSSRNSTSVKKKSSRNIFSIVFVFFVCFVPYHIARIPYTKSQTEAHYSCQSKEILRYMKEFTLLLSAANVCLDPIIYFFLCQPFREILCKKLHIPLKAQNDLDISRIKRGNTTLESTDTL
The assay can be described thus: Binding affinity to human P2Y14 expressed in CHO cells. Type of assay: cell-based. The method in brief:
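Whole CHO cells stably expressing human P2Y14R; a fluorescent antagonist serves as tracer and binding is read by flow cytometry; IC50 from inhibition of tracer binding.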

Assay [4] has as its target T1, P2Y purinoceptor 6. The assay can be described thus: Agonist activity at human P2Y6R expressed in 1321N1 cells assessed as calcium mobilization measured by FLIPR method. Type of assay: functional, cell-based.
For assay [5], the target named is T3, 5'-nucleotidase (Rattus norvegicus, UniProt P21588).
T3 sequence (P21588 whole entry): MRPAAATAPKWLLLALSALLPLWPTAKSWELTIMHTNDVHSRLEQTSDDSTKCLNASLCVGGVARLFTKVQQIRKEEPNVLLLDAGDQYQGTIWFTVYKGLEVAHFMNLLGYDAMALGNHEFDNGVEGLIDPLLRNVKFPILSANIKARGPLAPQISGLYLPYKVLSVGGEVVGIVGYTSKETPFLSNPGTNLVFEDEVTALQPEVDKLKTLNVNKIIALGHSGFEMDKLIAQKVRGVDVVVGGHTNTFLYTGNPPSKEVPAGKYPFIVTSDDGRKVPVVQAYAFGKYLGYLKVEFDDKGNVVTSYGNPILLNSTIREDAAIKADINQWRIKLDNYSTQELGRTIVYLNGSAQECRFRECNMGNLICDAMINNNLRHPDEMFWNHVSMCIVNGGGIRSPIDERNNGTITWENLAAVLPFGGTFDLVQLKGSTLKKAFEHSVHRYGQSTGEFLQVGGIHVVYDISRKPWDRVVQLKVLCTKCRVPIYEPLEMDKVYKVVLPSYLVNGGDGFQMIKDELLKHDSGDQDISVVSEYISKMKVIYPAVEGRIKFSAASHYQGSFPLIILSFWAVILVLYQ
The assay can be described thus: Inhibition of rat CD73 using [3H]-AMP as substrate by radiometric assay.

The species entered for assay [6] is Homo sapiens. Nature of the assay: Selectivity ratio of IC50 for human P2Y14 expressed in CHO cells to EC50 for human P2Y6R expressed in 1321N1 cells. Format: cell-based. Put shortly:
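The ratio divides the hP2Y14R IC50 by the hP2Y6R EC50. The IC50 comes from flow-cytometric displacement of a fluorescent antagonist tracer in whole hP2Y14R-CHO cells.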

The target in assay [7] is Sigma non-opioid intracellular receptor 1 (Homo sapiens) (UniProt Q99720). Nature of the assay: Displacement of [3H]-Pentazocine from sigma-1 receptor (unknown origin) at 10 uM relative to control. Background: Loss of bound radioactivity is the signal in a displacement assay; it reports binding, not function.
Sequence of Sigma non-opioid intracellular receptor 1 (Homo sapiens) (Q99720 whole entry): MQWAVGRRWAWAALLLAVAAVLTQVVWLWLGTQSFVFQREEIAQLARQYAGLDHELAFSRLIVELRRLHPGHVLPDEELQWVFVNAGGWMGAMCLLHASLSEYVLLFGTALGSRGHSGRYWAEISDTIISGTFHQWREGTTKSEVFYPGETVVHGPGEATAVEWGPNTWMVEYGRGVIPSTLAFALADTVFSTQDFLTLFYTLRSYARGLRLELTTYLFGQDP
In assay [8] the target is D(3) dopamine receptor (Homo sapiens) (UniProt P35462). The assay can be described thus: Displacement of [3H]-N-methylspiperone from dopamine D3 receptor (unknown origin) at 10 uM relative to control.
Sequence of D(3) dopamine receptor (Homo sapiens) (P35462 whole entry): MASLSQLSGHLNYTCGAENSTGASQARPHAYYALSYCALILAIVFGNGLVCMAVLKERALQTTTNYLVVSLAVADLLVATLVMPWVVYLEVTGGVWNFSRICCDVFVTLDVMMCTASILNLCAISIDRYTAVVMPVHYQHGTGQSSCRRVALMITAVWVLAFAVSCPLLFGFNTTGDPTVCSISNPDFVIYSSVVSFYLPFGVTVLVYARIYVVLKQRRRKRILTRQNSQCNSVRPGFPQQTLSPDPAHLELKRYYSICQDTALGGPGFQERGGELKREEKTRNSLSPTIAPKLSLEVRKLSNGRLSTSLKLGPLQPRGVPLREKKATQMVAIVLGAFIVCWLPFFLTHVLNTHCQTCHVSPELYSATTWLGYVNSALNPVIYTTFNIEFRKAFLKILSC
For assay [9], the target named is T2, P2Y purinoceptor 14. The assay can be described thus: Agonist activity at human P2Y14 expressed in CHO cells.
The target in assay [10] is T1, P2Y purinoceptor 6. The assay can be described thus: Agonist activity at human P2Y6R expressed in 1321N1 cells by PLC assay. The settings on record: dose 3.0 µM, time 30.0 min.

T1 sequence (Q15077 whole entry): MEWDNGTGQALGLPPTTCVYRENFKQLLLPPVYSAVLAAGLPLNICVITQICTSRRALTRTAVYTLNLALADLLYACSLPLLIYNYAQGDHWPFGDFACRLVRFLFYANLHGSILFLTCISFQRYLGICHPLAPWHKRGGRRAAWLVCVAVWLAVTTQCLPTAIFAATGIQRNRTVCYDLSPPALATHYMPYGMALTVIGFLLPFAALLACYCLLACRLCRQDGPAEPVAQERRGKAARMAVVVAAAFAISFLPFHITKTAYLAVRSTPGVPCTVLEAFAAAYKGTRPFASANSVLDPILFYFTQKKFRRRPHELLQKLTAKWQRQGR

As to `CCCn1c(=O)ccn([C@@H]2O[C@H](COP(=O)(O)CP(=O)(O)O)[C@@H](O)[C@H]2O)c1=O`, the Activity in [1] stood at 2.7%.

Regarding `Cn1c(=O)n([C@@H]2O[C@H](COP(=O)(O)CP(=O)(O)O)[C@@H](O)[C@H]2O)cc/c1=N/OCc1ccccc1`, in assay [1], the Activity was 3.6%. For the molecule `O=c1[nH]c(=O)n([C@@H]2O[C@H](COP(=O)(O)CP(=O)(O)O)[C@@H](O)[C@H]2O)cc1Br`, the EC50 in [2] came out at 104 nM.

For `O=c1[nH]/c(=N\OCc2cccc(Cl)c2)ccn1[C@@H]1O[C@H](COP(=O)(O)CP(=O)(O)O)[C@@H](O)[C@H]1O`, the EC50 in assay [2] and in assay [4] was 1450 nM in each case. The molecule also came in with a half-inhibitory concentration (IC50) in assay [3] of over 100000 nM. As for `Cc1cn([C@@H]2O[C@H](COP(=O)(O)CP(=O)(O)O)[C@@H](O)[C@H]2O)c(=O)[nH]/c1=N/OCc1ccccc1`, the half-inhibitory concentration (IC50) in [5] stood at 321 nM. Consider `O=c1[nH]c(=O)n([C@@H]2O[C@H](COP(=O)(O)CP(=O)(O)O)[C@@H](O)[C@H]2O)cc1Cl`, for which the half-maximal inhibitory concentration (IC50) in assay [3] stood at 16600 nM. With `O=c1[nH]c(=O)n([C@@H]2O[C@H](COP(=O)(O)CP(=O)(O)O)[C@@H](O)[C@H]2O)cc1F`, the IC50 in assay [5] was over 1000 nM. For `O=c1[nH]/c(=N/OCc2ccccc2)c(F)cn1[C@@H]1O[C@H](COP(=O)(O)CP(=O)(O)O)[C@@H](O)[C@H]1O`, the EC50 in assay [2] and in assay [4] was 549 nM in each case. The IC50 in [3] was determined as 21500 nM; in assay [5], 85 nM. In [6], the Ratio IC50/EC50 worked out at 39.

Turning to `O=c1[nH]/c(=N\OCc2ccc(S(F)(F)(F)(F)F)cc2)ccn1[C@@H]1O[C@H](COP(=O)(O)CP(=O)(O)O)[C@@H](O)[C@H]1O`, the EC50 in assay [2] was 1590 nM. In addition, in [7], the inhibition came to 59%. Take `COC(=O)c1ccc(CO/N=c2/ccn([C@@H]3O[C@H](COP(=O)(O)CP(=O)(O)O)[C@@H](O)[C@H]3O)c(=O)[nH]2)cc1`: the EC50 in [2] is 1670 nM. This molecule displayed an inhibition in assay [8] of 85%. With `O=c1cnn([C@@H]2O[C@H](COP(=O)(O)CP(=O)(O)O)[C@@H](O)[C@H]2O)c(=O)[nH]1`, the Activity in assay [1] amounted to 5.2%.

As for `CCn1c(=O)ccn([C@@H]2O[C@H](COP(=O)(O)CP(=O)(O)O)[C@@H](O)[C@H]2O)c1=O`, the Activity in assay [1] came out at 3.5%. Consider `Nc1nc(=O)n([C@@H]2O[C@H](COP(=O)(O)CP(=O)(O)O)[C@@H](O)[C@H]2O)cc1F`, for which the Activity in assay [1] was 5.7%.

For the molecule `O=c1[nH]/c(=N\OCc2ccccc2)ccn1[C@@H]1O[C@H](COP(=O)(O)OP(=O)(O)O)[C@@H](O)[C@H]1O`, the EC50 in assay [2] was found to be 793 nM. The molecule `O=c1[nH]/c(=N\OCc2ccc(Cl)cc2)ccn1[C@@H]1O[C@H](COP(=O)(O)CP(=O)(O)O)[C@@H](O)[C@H]1O` registered an IC50 in assay [3] of over 100000 nM. For `O=c1[nH]c(=O)n([C@@H]2O[C@H](COP(=O)(O)CP(=O)(O)O)[C@@H](O)[C@H]2O)cc1I`, the concentration giving a half-maximal response (EC50) in assay [2] stood at 49.1 nM. The IC50 in assay [5] stood at 162 nM. Regarding `O=c1[nH]/c(=N\OCc2ccccc2)ccn1[C@@H]1O[C@H](COP(=O)(O)CP(=O)(O)O)[C@@H](O)[C@H]1O`, half-maximal inhibition in assay [5] (IC50) required 112 nM.

In turn, `O=c1ccn([C@@H]2O[C@H](COP(=O)(O)CP(=O)(O)O)[C@@H](O)[C@H]2O)c(=O)[nH]1` gave a 50% inhibitory concentration (IC50) in assay [5] of 1830 nM. Moreover, the concentration giving a half-maximal response (EC50) is 11 nM in assay [9] and 339 nM in assay [10].

The molecule `O=c1ccn([C@@H]2O[C@H](COP(=O)(O)CP(=O)(O)O)[C@@H](O)[C@H]2O)c(=S)[nH]1` displayed an EC50 in [10] of 1990 nM.

Turning to `O=c1[nH]/c(=N\OCc2ccc(C(F)(F)F)cc2)ccn1[C@@H]1O[C@H](COP(=O)(O)CP(=O)(O)O)[C@@H](O)[C@H]1O`, the results for the IC50 in [3] and in [5] were over 100000 nM and 30 nM, respectively. Consider `Nc1nc(=O)n([C@@H]2O[C@H](COP(=O)(O)CP(=O)(O)O)[C@@H](O)[C@H]2O)cc1I`, for which the Activity in assay [1] worked out at 3.4%. On the same count and under the same terms, with `O=c1ccn([C@@H]2O[C@H](COP(=O)(O)CP(=O)(O)O)[C@@H](O)[C@@H]2O)c(=O)[nH]1` the figure was 2.4%. On the same count and under the same terms, as for `Cc1cn([C@@H]2O[C@H](COP(=O)(O)CP(=O)(O)O)[C@@H](O)[C@H]2O)c(=O)nc1N`, the figure is 3%. In the case of `CO/N=c1/ccn([C@@H]2O[C@H](COP(=O)(O)OP(=O)(O)O)[C@@H](O)[C@H]2O)c(=O)[nH]1`, the 50% effective concentration (EC50) in assay [2] is 493 nM.

As for `CO/N=c1/ccn([C@@H]2O[C@H](COP(=O)(O)CP(=O)(O)O)[C@@H](O)[C@H]2O)c(=O)[nH]1`, the midpoint of inhibition in assay [5], the IC50, lay at 257 nM. Regarding `CCn1c(=O)n([C@@H]2O[C@H](COP(=O)(O)CP(=O)(O)O)[C@@H](O)[C@H]2O)cc/c1=N/OCc1ccccc1`, in [1], the Activity came to 5.7%. On the same count and under the same terms, as for `O=c1ccn([C@@H]2O[C@H](COP(=O)(O)CP(=O)(O)O)[C@@H](O)[C@H]2O)c(=O)n1Cc1ccccc1`, the figure is 5.3%.

What is called EC50 is the midpoint of the concentration-response curve. By IC50 is commonly meant the concentration at which inhibition is half-maximal. A lower IC50 goes with greater potency. Usually inhibition stands for the share of the control response that was lost under treatment. A higher inhibition goes with a response far below the control.

Source of the values: ChEMBL document CHEMBL4819144, “Structure-activity relationships of pyrimidine nucleotides containing a 5'-α,β-methylene diphosphonate at the P2Y6 receptor” (Bioorg Med Chem Lett, 2021).
